Experimental data reported in ChEMBL document CHEMBL3392966, “Antiproliferative activity of synthetic fatty acid amides from renewable resources” (Bioorg Med Chem, 2015).
In brackets after ≈: the same amount, converted by molar mass.

Columns and labels:
NCI/ADR-RES [1] = test: Antiproliferative activity against human NCI/ADR-RES cells assessed as tumor growth inhibition after 48 hrs by sulforhodamine B assay; format: functional
How it was run: (§1)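 Tumor cells grown in RPMI 1640 with 5% fetal bovine serum, with penicillin/streptomycin in experimental cultures. Exposed in 96-well plates to samples in DMSO/RPMI at 0.25, 2.5, 25 and 250 µg/mL, 37 °C, 5% CO2, 48 h. Fixed with 50% trichloroacetic acid before (T0) and after treatment, protein stained with sulforhodamine B and read at 540 nm. GI50, TGI and LC50 in µg/mL from dose-response curves by non-linear regression.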

U-251 [2] = test: Antiproliferative activity against human U251 cells assessed as tumor growth inhibition after 48 hrs by sulforhodamine B assay; format: functional; settings: U-251, 48 h; how it was run: as §1
U-251 [3] = test: Antiproliferative activity against human U251 cells after 48 hrs by sulforhodamine B assay; format: functional; settings: U-251, 48 h; how it was run: as §1
MCF7 [4] = test: Antiproliferative activity against human MCF7 cells after 48 hrs by sulforhodamine B assay; format: functional; settings: MCF7, 48 h; how it was run: as §1
786-0 [5] = test: Antiproliferative activity against human 786-0 cells assessed as tumor growth inhibition after 48 hrs by sulforhodamine B assay; format: functional; settings: 786-0, 48 h; how it was run: as §1
MCF7 [6] = test: Antiproliferative activity against human MCF7 cells assessed as tumor growth inhibition after 48 hrs by sulforhodamine B assay; format: functional; settings: MCF7, 48 h; how it was run: as §1
HaCaT [7] = test: Cytotoxicity against human HaCaT cells after 48 hrs by sulforhodamine B assay; format: cell-based
[8] = Antiproliferative activity against human OVCAR3 cells after 48 hrs by sulforhodamine B assay; format: functional; settings: OVCAR-3, 48 h; how it was run: as §1
786-0 [9] = test: Antiproliferative activity against human 786-0 cells after 48 hrs by sulforhodamine B assay; format: functional; settings: 786-0, 48 h; how it was run: as §1
NCI/ADR-RES [10] = test: Antiproliferative activity against human NCI/ADR-RES cells after 48 hrs by sulforhodamine B assay; format: functional; how it was run: as §1
[11] = Antiproliferative activity against human PC3 cells assessed as tumor growth inhibition after 48 hrs by sulforhodamine B assay; format: functional; settings: PC-3, 48 h; how it was run: as §1
[12] = Antiproliferative activity against human PC3 cells after 48 hrs by sulforhodamine B assay; format: functional; settings: PC-3, 48 h; how it was run: as §1
NCI-H460 [13] = test: Antiproliferative activity against human NCI-H460 cells after 48 hrs by sulforhodamine B assay; format: functional; settings: NCI-H460, 48 h; how it was run: as §1
[14] = Antiproliferative activity against human OVCAR3 cells assessed as tumor growth inhibition after 48 hrs by sulforhodamine B assay; format: functional; settings: OVCAR-3, 48 h; how it was run: as §1
NCI-H460 [15] = test: Antiproliferative activity against human NCI-H460 cells assessed as tumor growth inhibition after 48 hrs by sulforhodamine B assay; format: functional; settings: NCI-H460, 48 h; how it was run: as §1
HaCaT [16] = test: Cytotoxicity against human HaCaT cells assessed as tumor growth inhibition after 48 hrs by sulforhodamine B assay; format: cell-based
How it was run: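 Non-tumor lines (human HaCaT keratinocytes; Vero) in RPMI 1640 with 5% FBS, with penicillin/streptomycin added to experimental cultures. 48 h exposure at 0.25–250 µg/mL (DMSO/RPMI), 37 °C, 5% CO2. TCA fixation at time zero and at end, sulforhodamine B protein stain, absorbance 540 nm. TGI (total growth inhibition) from non-linear regression of the dose-response curve.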

| SMILES | TGI (NCI/ADR-RES [1]) [µg/mL] | TGI (U-251 [2]) [µg/mL] | GI50 (U-251 [3]) [µg/mL] | GI50 (MCF7 [4]) [µg/mL] | TGI (786-0 [5]) [µg/mL] | TGI (MCF7 [6]) [µg/mL] | LC50 (HaCaT [7]) [µg/mL] | GI50 [8] [µg/mL] | GI50 (786-0 [9]) [µg/mL] | GI50 (NCI/ADR-RES [10]) [µg/mL] | TGI [11] [µg/mL] | GI50 [12] [µg/mL] | GI50 (NCI-H460 [13]) [µg/mL] | TGI [14] [µg/mL] | TGI (NCI-H460 [15]) [µg/mL] | TGI (HaCaT [16]) [µg/mL] |
| --- | --- | --- | --- | --- | --- | --- | --- | --- | --- | --- | --- | --- | --- | --- | --- | --- |
| CCCCCCCCCCCCCCCC(=O)N1CCOCC1 | 70.3 (≈ 216 µM) | 55.9 (≈ 172 µM) | 25 (≈ 76.8 µM) | 15.4 (≈ 47.3 µM) | 69.9 (≈ 215 µM) | 54.7 (≈ 168 µM) | 28.9 (≈ 88.8 µM) | 33.1 (≈ 102 µM) | 33.1 (≈ 102 µM) | 6.2 (≈ 19 µM) | 36.7 (≈ 113 µM) | 22.2 (≈ 68.2 µM) | 34.1 (≈ 105 µM) | 72.7 (≈ 223 µM) | 91 (≈ 280 µM) | 73.7 (≈ 226 µM) |
| CCCCC/C=C\C/C=C\CCCCCCCC(=O)N1CCCCC1 | 63.2 (≈ 182 µM) | 22.1 (≈ 63.6 µM) | 44.2 (≈ 127 µM) | 22.1 (≈ 63.6 µM) | 29.1 (≈ 83.7 µM) | 44.2 (≈ 127 µM) | 4.2 (≈ 12.1 µM) | 48.9 (≈ 141 µM) | 58.4 (≈ 168 µM) | 63.2 (≈ 182 µM) | 48.9 (≈ 141 µM) | 53.6 (≈ 154 µM) | 29.1 (≈ 83.7 µM) | 58.4 (≈ 168 µM) | 53.6 (≈ 154 µM) | 30.5 (≈ 87.7 µM) |
| CCCCCCCC/C=C\CCCCCCCC(=O)N[C@@H](C)c1ccccc1 | 7.1 (≈ 18.4 µM) | 17.8 (≈ 46.2 µM) | 5.1 (≈ 13.2 µM) | 7.17 (≈ 18.6 µM) | 45.8 (≈ 119 µM) | 43 (≈ 112 µM) | 6.4 (≈ 16.6 µM) | 10.5 (≈ 27.2 µM) | 10.3 (≈ 26.7 µM) | 0.3 (≈ 0.778 µM) | 47.1 (≈ 122 µM) | 13.7 (≈ 35.5 µM) | 15.2 (≈ 39.4 µM) | 45.5 (≈ 118 µM) | 49.3 (≈ 128 µM) | 36.8 (≈ 95.4 µM) |
| CCCCCCCC/C=C/CCCCCCCC(=O)N[C@@H](C)c1ccccc1 | > 250 | > 250 | – | 110 (≈ 286 µM) | > 250 | > 250 | 24.6 (≈ 63.8 µM) | 21.7 (≈ 56.3 µM) | – | – | > 250 | – | – | > 250 | > 250 | > 250 |
| CCCCCCCCCCCCCCCCCC(=O)N1CCCC1 | 43.5 (≈ 129 µM) | 32.5 (≈ 96.3 µM) | 8 (≈ 23.7 µM) | 7.4 (≈ 21.9 µM) | 48.4 (≈ 143 µM) | 39.9 (≈ 118 µM) | 6.3 (≈ 18.7 µM) | 7.3 (≈ 21.6 µM) | 14 (≈ 41.5 µM) | 7.1 (≈ 21 µM) | 36 (≈ 107 µM) | 9.4 (≈ 27.8 µM) | 10.8 (≈ 32 µM) | 68.5 (≈ 203 µM) | 56.8 (≈ 168 µM) | 27.4 (≈ 81.2 µM) |
| CCCCCC[C@@H](O)C/C=C\CCCCCCCC(=O)N1CCCCC1 | 22.7 (≈ 62.1 µM) | 6.3 (≈ 17.2 µM) | 14.8 (≈ 40.5 µM) | 6.3 (≈ 17.2 µM) | 10.7 (≈ 29.3 µM) | 14.8 (≈ 40.5 µM) | 2.6 (≈ 7.11 µM) | 16.6 (≈ 45.4 µM) | 24.2 (≈ 66.2 µM) | 22.7 (≈ 62.1 µM) | 16.6 (≈ 45.4 µM) | 23.3 (≈ 63.7 µM) | 10.7 (≈ 29.3 µM) | 24.2 (≈ 66.2 µM) | 23.3 (≈ 63.7 µM) | 12.8 (≈ 35 µM) |
| CCCCCCCCCCCCCCCCCC(=O)N1CCOCC1 | 86.9 (≈ 246 µM) | 82.6 (≈ 234 µM) | 39.9 (≈ 113 µM) | 42.8 (≈ 121 µM) | 85.6 (≈ 242 µM) | 81.7 (≈ 231 µM) | 41.5 (≈ 117 µM) | 43.3 (≈ 122 µM) | 41.1 (≈ 116 µM) | 33.1 (≈ 93.6 µM) | 102 (≈ 290 µM) | 41.1 (≈ 116 µM) | 53.1 (≈ 150 µM) | 111 (≈ 314 µM) | 161 (≈ 455 µM) | 94.2 (≈ 266 µM) |
| CCCCCCCCCCCCCCCCCC(=O)NCCO [N-(2-HYDROXYETHYL)STEARAMIDE] | > 250 | > 250 | 117 (≈ 357 µM) | 130 (≈ 395 µM) | > 250 | > 250 | 117.7 (≈ 359 µM) | 158 (≈ 481 µM) | – | 158 (≈ 481 µM) | > 250 | 75.6 (≈ 231 µM) | – | > 250 | > 250 | > 250 |
| CCCCCCCC/C=C\CCCCCCCC(=O)NCCO [OLEOYLETHANOLAMIDE] | 39.5 (≈ 121 µM) | 51.3 (≈ 158 µM) | 27.3 (≈ 83.9 µM) | 25.9 (≈ 79.6 µM) | 64.6 (≈ 198 µM) | 66.7 (≈ 205 µM) | 14.4 (≈ 44.2 µM) | 35.4 (≈ 109 µM) | 35.4 (≈ 109 µM) | 9.1 (≈ 28 µM) | 44.2 (≈ 136 µM) | 16.9 (≈ 51.9 µM) | 36.5 (≈ 112 µM) | 71.7 (≈ 220 µM) | 81 (≈ 249 µM) | 53.5 (≈ 164 µM) |
| CCCCCCCCCCCCCCCC(=O)NCCO [PALMIDROL] | > 250 | > 250 | – | – | > 250 | > 250 | – | – | – | 158 (≈ 527 µM) | > 250 | – | – | > 250 | > 250 | > 250 |
